PMC4324418 (ACS Chemical Neuroscience, 2014)
Marks after values point to notes of the source that are not given here.

How the values were obtained:
rat M4 receptor = biological target: T1, rat M4 receptor (Rattus norvegicus, UniProt P08485); format: cell-based; conditions: maximum response as % of the Emax of ACh
T1 sequence (P08485 1-478): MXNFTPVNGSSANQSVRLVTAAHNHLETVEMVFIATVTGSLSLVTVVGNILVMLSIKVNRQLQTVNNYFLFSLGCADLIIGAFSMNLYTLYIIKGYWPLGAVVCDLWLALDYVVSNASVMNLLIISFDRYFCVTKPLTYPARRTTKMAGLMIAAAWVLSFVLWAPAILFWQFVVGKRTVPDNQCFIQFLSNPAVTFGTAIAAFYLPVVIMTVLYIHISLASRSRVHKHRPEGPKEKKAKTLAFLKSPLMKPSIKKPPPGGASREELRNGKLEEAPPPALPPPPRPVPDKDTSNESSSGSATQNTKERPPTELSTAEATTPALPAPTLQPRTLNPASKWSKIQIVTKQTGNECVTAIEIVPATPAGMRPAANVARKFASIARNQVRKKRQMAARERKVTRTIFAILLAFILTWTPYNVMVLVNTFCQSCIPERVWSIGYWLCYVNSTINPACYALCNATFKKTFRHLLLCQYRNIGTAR

cyno M4 = biological target: T2, cyno M4 (Macaca fascicularis, UniProt G7PQB4); experiment: Calcium mobilization, potentiation of ACh EC20; format: cell-based, cynomolgus monkey; conditions: maximum response as % of the Emax of ACh
T2 sequence (G7PQB4 1-479): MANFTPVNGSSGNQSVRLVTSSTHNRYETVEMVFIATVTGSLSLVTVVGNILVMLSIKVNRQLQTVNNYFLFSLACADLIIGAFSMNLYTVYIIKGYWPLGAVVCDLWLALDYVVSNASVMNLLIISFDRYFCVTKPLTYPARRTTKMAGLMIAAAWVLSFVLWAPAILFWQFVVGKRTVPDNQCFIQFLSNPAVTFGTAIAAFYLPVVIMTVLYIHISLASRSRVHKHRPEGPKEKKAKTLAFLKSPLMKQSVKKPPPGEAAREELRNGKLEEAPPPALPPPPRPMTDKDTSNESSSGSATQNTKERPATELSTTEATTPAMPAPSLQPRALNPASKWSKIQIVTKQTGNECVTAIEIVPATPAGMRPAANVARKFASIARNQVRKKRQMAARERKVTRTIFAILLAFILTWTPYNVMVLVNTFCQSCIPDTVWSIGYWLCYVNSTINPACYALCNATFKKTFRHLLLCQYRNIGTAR
Summary of the method: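 Receptor-expressing cells were plated at 15000 cells/well in DMEM with 10% dialyzed FBS, 20 mM HEPES and 1 mM pyruvate, and grown overnight at 37 °C/5% CO2. Test compound was added, then ACh at EC20 140 s later and at EC80 120 s later. Responses were normalized to 10 μM ACh maximum; ≥3 independent experiments.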

in vitro = in vitro ADME; conditions: rat, plasma
[1] = Mouse brain homogenate binding; format: in vitro ADME
[2] = Amphetamine-induced hyperlocomotion in wild-type mice; format: in vivo, mouse; conditions: mouse, brain, ip, WT mice
wild-type mice [3] = experiment: as above; format: in vivo, mouse; conditions: WT mice, amphetamine […] SC
M4 KO mice = experiment: MK-801-induced hyperlocomotion in M4 KO mice; format: in vivo, mouse
Summary of the method: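 Wild-type and M4 KO mice were habituated 90 min in a photobeam open field. They then received vehicle (10% Tween 80 IP), followed 30 min later by saline or MK-801 IP, and activity was recorded for 120 min. Distance traveled was binned per 5 min. Totals covered t = 120 to 240 min and were analyzed by ANOVA with Bonferroni post hoc tests.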

wild-type mice [4] = experiment: Touchscreen pairwise visual discrimination task, wild-type mice; format: in vivo, mouse
Summary of the method: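 Mice aged 8–11 weeks were held at ~85% free-feeding weight, with water freely available. They were trained on touchscreen nosepoke discrimination (60 trials or 60 min) to ≥85% accuracy on 3 consecutive days. Next day: vehicle (10% Tween 80 IP) or test compound (3–30 mg/kg IP) 60 min pre-test, then saline or MK-801 (0.1–0.3 mg/kg IP) 30 min later. Mice were retested drug-free 24 h later. Analysis: ANOVA with Bonferroni tests.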

wild-type mice [5] = experiment: Contextual fear conditioning, one-shock paradigm; format: in vivo, mouse; conditions: 3–30 mg/kg, measured 24 h later
Summary of the method: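 One-shock contextual conditioning used a 3 min session: 2 min habituation, one 0.4 mA shock, then 59 s before removal. Dosing was vehicle (10% Tween 80 in sterile water) or test compound at 3, 10 or 30 mg/kg IP. Mice were returned to the same chamber 24 h later, and percent time freezing was scored over 3 min.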

[6] = Pharmacokinetic and brain distribution studies in mice; conditions: for AUC(0-t) / Cmax / Tmax: male, C57BL/6, mouse, in vivo
[7] = VU0467154 3.0 mg/kg IP + MK-801 0.30 mg/kg IP
[8] = VU0467154 3.0 mg/kg IP + vehicle
[9] = VU0467154 5.6 mg/kg IP + MK-801 0.30 mg/kg IP
[10] = VU0467154 5.6 mg/kg IP + vehicle
[11] = VU0467154 10.0 mg/kg IP + MK-801 0.30 mg/kg IP
[12] = VU0467154 10.0 mg/kg IP + vehicle
[13] = VU0467154 30.0 mg/kg IP + vehicle

Cc1nnc2sc(C(=O)NCc3ccc(S(=O)(=O)C(F)(F)F)cc3)c(N)c2c1C [VU0467154, 5-amino-3,4-dimethyl-N-(4-((trifluoromethyl)sulfonyl)benzyl)thieno[2,3-c]pyridazine-6-carboxamide]
%AChmax (rat M4 receptor): 68%
%AChmax (cyno M4): 57%
fraction unbound (in vitro): 0.031
fraction unbound [1]: 0.014
concentration at 2.5 h ([2]; 0.3 mg/kg, mean Cbrain, 0.3 mg/kg IP, at 2.5 h postadministration): 24 nM
concentration at 2.5 h ([2]; 0.3 mg/kg, mean Cbrain,u, 0.3 mg/kg IP, 2.5 h, in vitro mouse fubrain 0.014): 0.3 nM
concentration at 2.5 h ([2]; 3 mg/kg, mean Cbrain, 3 mg/kg IP, at 2.5 h postadministration): 157 nM
concentration at 2.5 h ([2]; 3 mg/kg, mean Cbrain,u, 3 mg/kg IP, 2.5 h, in vitro mouse fubrain 0.014): 2.2 nM
concentration at 2.5 h ([2]; 10 mg/kg, mean Cbrain, 10 mg/kg IP, at 2.5 h postadministration): 398 nM
concentration at 2.5 h ([2]; 10 mg/kg, mean Cbrain,u, 10 mg/kg IP, 2.5 h, in vitro mouse fubrain 0.014): 5.6 nM
concentration at 2.5 h ([2]; 30 mg/kg, mean Cbrain,u, 30 mg/kg IP, 2.5 h, in vitro mouse fubrain 0.014): 8.1 nM
mean reversal of AHL (wild-type mice [3]; 0.3 mg/kg IP): 3.7%
mean reversal of AHL (wild-type mice [3]; 1 mg/kg IP): 41.6%
mean reversal of AHL (wild-type mice [3]; 3 mg/kg IP): 70.4%
mean reversal of AHL (wild-type mice [3]; 10 mg/kg IP): 81.5%
mean reversal of AHL (wild-type mice [3]; 30 mg/kg IP): 90.7%
effect on MK-801-induced hyperlocomotion (M4 KO mice): had no effect on the time course of MK-801-induced hyperlocomotion
animals that did not complete all 60 trials in the 60 min session (wild-type mice [4]; 3 mg/kg VU0467154 in combination with 0.3 mg/kg MK-801): 14%
animals that did not complete all 60 trials in the 60 min session (wild-type mice [4]; 10 mg/kg VU0467154 alone): 25%
animals that did not complete all 60 trials in the 60 min session (wild-type mice [4]; 30 mg/kg VU0467154 alone): 33%
correct reward collection latency (wild-type mice [4]; [7]): 3.34 ± 2.06 s
correct touch latency (wild-type mice [4]; [7]): 18.14 ± 14.17 s
time to complete 60 trials (wild-type mice [4]; [7]): 1239 ± 397.7 ^d s
correct reward collection latency (wild-type mice [4]; [8]): 1.13 ± 0.07 s
correct touch latency (wild-type mice [4]; [8]): 2.01 ± 0.16 s
time to complete 60 trials (wild-type mice [4]; [8]): 1061 ± 130.2 s
correct reward collection latency (wild-type mice [4]; [9]): 1.23 ± 0.08 s
correct touch latency (wild-type mice [4]; [9]): 4.10 ± 0.63 s
time to complete 60 trials (wild-type mice [4]; [9]): 856 ± 58.4 s
correct reward collection latency (wild-type mice [4]; [10]): 2.09 ± 0.50 s
correct touch latency (wild-type mice [4]; [10]): 2.24 ± 0.36 s
time to complete 60 trials (wild-type mice [4]; [10]): 1256 ± 211.5 s
correct reward collection latency (wild-type mice [4]; [11]): 1.33 ± 0.08 s
correct touch latency (wild-type mice [4]; [11]): 6.39 ± 1.11 s
time to complete 60 trials (wild-type mice [4]; [11]): 1017 ± 89.1 s
correct reward collection latency (wild-type mice [4]; [12]): 9.24 ± 6.71 s
correct touch latency (wild-type mice [4]; [12]): 18.58 ± 8.50 s
time to complete 60 trials (wild-type mice [4]; [12]): 2171 ± 424.8 ^b s
correct reward collection latency (wild-type mice [4]; [13]): 2.82 ± 0.71 s
correct touch latency (wild-type mice [4]; [13]): 20.89 ± 4.17 s
time to complete 60 trials (wild-type mice [4]; [13]): 2557 ± 397.1 ^c s
acquisition of contextual fear conditioning behaviors (wild-type mice [5]): dose-dependent enhancement
AUC(0-t) ([6]; ip, 3 mg/kg): 9.2 µM·h
Cmax ([6]; ip, 3 mg/kg): 2000 nM
Tmax ([6]; ip, 3 mg/kg): 1 h
AUC(0-t) ([6]; ip, 10 mg/kg): 39 µM·h
Cmax ([6]; ip, 10 mg/kg): 5600 nM
Tmax ([6]; ip, 10 mg/kg): 0.5 h
Tmax ([6]; ip, 30 mg/kg): 0.5 h
AUC(0-t) ([6]; po, 10 mg/kg): 46 µM·h
Cmax ([6]; po, 10 mg/kg): 7600 nM
Tmax ([6]; po, 10 mg/kg): 1 h
AUC(0-t) ([6]; po, 30 mg/kg): 66 µM·h
Cmax ([6]; po, 30 mg/kg): 11000 nM
Tmax ([6]; po, 30 mg/kg): 1 h
brain AUC0–24h ([6]; mouse, IP 3 mg/kg, brain): 5.9 µM·h
